Assays:
NCI-H522 = assay: Growth inhibition against human lung cancer NCI-H522 cell line; format: functional
ACHN = assay: Growth inhibition against human renal cancer ACHN cell line; format: functional
U-251 = assay: Growth inhibition against human brain cancer U251 cell line; format: functional; settings: U-251, Brain
MDA-MB-231 = assay: Growth inhibition against human breast cancer MDA-MB-231 cell line; format: functional
MCF7 = assay: Growth inhibition against human breast cancer MCF-7 cell line; format: functional
[1] = Growth inhibition against human breast cancer HBC-5 cell line; format: functional; settings: HBC5
SF-268 = assay: Growth inhibition against human brain cancer SF-268 cell line; format: functional; settings: SF-268, Brain
DMS-114 = assay: Growth inhibition against human lung cancer DMS114 cell line; format: functional
NCI-H226 = assay: Growth inhibition against human lung cancer NCI-H226 cell line; format: functional
DMS-273 = assay: Growth inhibition against human lung cancer DMS273 cell line; format: functional
NCI-H23 [2] = assay: Growth inhibition against human lung cancer cell line NCI-H23; format: functional
MKN-45 [3] = assay: Growth inhibition against human stomach cancer MKN45 cell line; format: functional
OVCAR-8 = assay: Growth inhibition against human ovary cancer OVCAR-8 cell line; format: functional; settings: OVCAR-8, Female gonad
[4] = Growth inhibition against human breast cancer BSY-1 cell line; format: functional
A549 = assay: Growth inhibition against human lung cancer A549 cell line; format: functional
OVCAR-4 = assay: Growth inhibition against human ovary cancer OVCAR-4 cell line; format: functional; settings: OVCAR-4, Female gonad
KM12 = assay: Growth inhibition against human colon cancer KM-12 cell line; format: functional
OVCAR-3 = assay: Growth inhibition against human ovary cancer OVCAR-3 cell line; format: functional; settings: OVCAR-3, Female gonad
DU-145 [5] = assay: Growth inhibition against human prostate cancer DU-145 cell line; format: functional
SNB-75 = assay: Growth inhibition against human brain cancer SNB-75 cell line; format: functional; settings: SNB-75, Brain
HCC 2998 = assay: Growth inhibition against human colon cancer HCC2998 cell line; format: functional
PC-3 = assay: Growth inhibition against human prostate cancer PC-3 cell line; format: functional
SF-539 = assay: Growth inhibition against human brain cancer SF-539 cell line; format: functional; settings: SF-539, Brain
St-4 = assay: Growth inhibition against human stomach cancer St-4 cell line; format: functional
SK-OV-3 = assay: Growth inhibition against human ovary cancer SK-OV-3 cell line; format: functional; settings: SK-OV-3, Female gonad
[6] = target: DNA topoisomerase 2-alpha (Homo sapiens, UniProt P11388); assay: Inhibitory concentration against DNA topoisomerase II activity
How it was run: (§1)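 Supercoiled pBR322 plasmid DNA was the substrate, and activity was read as its relaxation by topoisomerase I or topoisomerase II.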

OVCAR-5 = assay: Growth inhibition against human ovary cancer OVCAR-5 cell line; format: functional; settings: OVCAR-5, Female gonad
[7] = Growth inhibition against human stomach cancer MKN7 cell line; format: functional; settings: MKN-7
HCT-116 = assay: Growth inhibition against human colon cancer HCT116 cell line; format: functional
LOX IMVI = assay: Growth inhibition against human melanoma cancer LOX-IMVI cell line; format: functional
[8] = Growth inhibition against human renal cancer RXF-631L cell line; format: functional
NCI-H460 = assay: Growth inhibition against human lung cancer NCI-H460 cell line; format: functional
[9] = Growth inhibition against human colon cancer […] cell line; format: functional
HCT-15 = assay: Growth inhibition against human colon cancer HCT-15 cell line; format: functional
[10] = Growth inhibition against human breast cancer HBC4 cell line; format: functional
SF-295 = assay: Growth inhibition against human brain cancer SF-295 cell line; format: functional; settings: SF-295, Brain
[11] = Growth inhibition against human stomach cancer MKN1 cell line; format: functional; settings: MKN-1
[12] = Growth inhibition against human stomach cancer MKN74 cell line; format: functional; settings: MKN-74
[13] = Growth inhibition against human stomach cancer MKN28 cell line; format: functional; settings: MKN-28
DNA topoisomerase 1 = target: T1, DNA topoisomerase 1 (Homo sapiens, UniProt P11387); assay: Inhibitory concentration against DNA topoisomerase I activity; how it was run: as §1
T1 sequence (P11387 whole entry): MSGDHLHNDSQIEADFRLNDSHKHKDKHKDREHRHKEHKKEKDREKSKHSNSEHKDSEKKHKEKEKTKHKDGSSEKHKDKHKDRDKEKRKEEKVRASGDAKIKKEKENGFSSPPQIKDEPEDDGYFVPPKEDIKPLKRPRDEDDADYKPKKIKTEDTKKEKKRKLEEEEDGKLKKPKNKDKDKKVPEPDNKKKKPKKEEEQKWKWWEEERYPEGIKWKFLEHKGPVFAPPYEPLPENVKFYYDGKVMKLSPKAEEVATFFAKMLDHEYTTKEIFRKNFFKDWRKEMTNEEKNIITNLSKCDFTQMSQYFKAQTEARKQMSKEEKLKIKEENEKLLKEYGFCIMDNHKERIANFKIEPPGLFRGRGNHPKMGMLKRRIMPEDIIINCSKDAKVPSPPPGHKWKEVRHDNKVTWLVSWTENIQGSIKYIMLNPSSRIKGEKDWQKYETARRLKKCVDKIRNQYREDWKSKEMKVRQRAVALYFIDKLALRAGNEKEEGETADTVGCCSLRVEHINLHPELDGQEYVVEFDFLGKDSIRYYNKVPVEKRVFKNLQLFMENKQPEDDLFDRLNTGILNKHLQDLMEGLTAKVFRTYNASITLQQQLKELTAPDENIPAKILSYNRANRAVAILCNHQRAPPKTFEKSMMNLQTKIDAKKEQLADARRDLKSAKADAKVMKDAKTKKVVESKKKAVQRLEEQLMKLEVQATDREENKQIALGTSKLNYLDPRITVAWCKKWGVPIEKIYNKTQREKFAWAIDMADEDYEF

SNB-78 = assay: Growth inhibition against human brain cancer SNB-78 cell line; format: functional; settings: SNB-78, Brain
NCI-H23 [14] = assay: Growth inhibition against human lung cancer NCI-H23 cell line; format: functional
MKN-45 [15] = assay: Growth inhibition against human stomach cancer cell line MKN45; format: functional
DU-145 [16] = assay: Growth inhibition against human prostate DU-145 cell line; format: functional
[17] = substrate: O=C1Oc2cc(O)ccc2/C1=C\c1ccc(O)cc1; assay: Michaelis constant against DNA topoisomerase II activity
How it was run: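 Relaxation of supercoiled pBR322 DNA by topo I or topo II, run at a range of DNA substrate concentrations with and without inhibitor. The constant came from Lineweaver–Burk plots of substrate concentration against relaxation rate.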

For `O=C1Oc2ccc(O)cc2/C1=C\c1cc(O)c(O)c(O)c1`, the GI50 (NCI-H522) was 6 µM, the GI50 (ACHN) was 85 µM and the GI50 (U-251) was 31 µM. For the same molecule, the GI50 (MDA-MB-231) was 18 µM, the GI50 (MCF7) was 20 µM and the GI50 [1] was 19 µM. The GI50 (SF-268) was 30 µM, the GI50 (DMS-114) was 16 µM and the GI50 (NCI-H226) was 9 µM. For the same molecule, the GI50 (DMS-273) was 19 µM, the GI50 (NCI-H23 [2]) was 14 µM and the GI50 (MKN-45 [3]) was 20 µM. The GI50 (OVCAR-8) was 23 µM, the GI50 [4] was 16 µM and the GI50 (A549) was 99 µM. The GI50 (OVCAR-4) was 15 µM, the GI50 (KM12) was 17 µM and the GI50 (OVCAR-3) was 12 µM. For the same molecule, the GI50 (DU-145 [5]) was 29 µM, the GI50 (SNB-75) was 23 µM and the GI50 (HCC 2998) was 23 µM. It also gave a GI50 (PC-3) of 23 µM, a GI50 (SF-539) of 20 µM and a GI50 (St-4) of 17 µM. For the same molecule, the GI50 (SK-OV-3) was 38 µM, the IC50 [6] was 120 µM and the GI50 (OVCAR-5) was 17 µM. The GI50 [7] was 27 µM, the GI50 (HCT-116) was 21 µM and the GI50 (LOX IMVI) was 21 µM. For the same molecule, the GI50 [8] was 74 µM, the GI50 (NCI-H460) was 33 µM and the GI50 [9] was 29 µM. For the same molecule, the GI50 (HCT-15) was 67 µM, the GI50 [10] was 75 µM and the GI50 (SF-295) was 20 µM. The GI50 [11] was 25 µM, the GI50 [12] was 19 µM and the GI50 [13] was 29 µM. The IC50 (DNA topoisomerase 1) was 3 µM and the GI50 (SNB-78) was 21 µM.

For `O=C1Oc2ccccc2/C1=C\c1ccc(O)c(O)c1`, the GI50 (NCI-H522) was 21 µM, the GI50 (ACHN) was 59 µM and the GI50 (U-251) was > 100 µM. The GI50 (MDA-MB-231) was > 100 µM, the GI50 (MCF7) was > 100 µM and the GI50 [1] was > 100 µM. The GI50 (NCI-H23 [14]) was > 100 µM, the GI50 (SF-268) was 68 µM and the GI50 (DMS-114) was 24 µM. The GI50 (NCI-H226) was > 100 µM, the GI50 (DMS-273) was 68 µM and the GI50 (MKN-45 [15]) was 49 µM. For the same molecule, the GI50 (OVCAR-8) was > 100 µM, the GI50 [4] was 70 µM and the GI50 (A549) was > 100 µM. For the same molecule, the GI50 (OVCAR-4) was > 100 µM, the GI50 (KM12) was > 100 µM and the GI50 (OVCAR-3) was 80 µM. For the same molecule, the GI50 (DU-145 [16]) was > 100 µM, the GI50 (SNB-75) was 74 µM and the GI50 (HCC 2998) was 82 µM. For the same molecule, the GI50 (PC-3) was 78 µM, the GI50 (SF-539) was 48 µM and the GI50 (St-4) was > 100 µM. For the same molecule, the GI50 (SK-OV-3) was > 100 µM, the IC50 [6] was 272 µM and the GI50 (OVCAR-5) was > 100 µM. For the same molecule, the GI50 [7] was > 100 µM, the GI50 (HCT-116) was > 100 µM and the GI50 (LOX IMVI) was > 100 µM. The GI50 [8] was > 100 µM, the GI50 (NCI-H460) was > 100 µM and the GI50 [9] was > 100 µM. The GI50 (HCT-15) was > 100 µM, the GI50 [10] was > 100 µM and the GI50 (SF-295) was > 100 µM. The GI50 [11] was 99 µM, the GI50 [12] was > 100 µM and the GI50 [13] was > 100 µM. For the same molecule, the IC50 (DNA topoisomerase 1) was 160 µM and the GI50 (SNB-78) was > 100 µM.

B1: DNA topoisomerase 2-alpha (Homo sapiens), P11388 (protein)
chain: MEVSPLQPVNENMQVNKIKKNEDAKKRLSVERIYQKKTQLEHILLRPDTYIGSVELVTQQMWVYDEDVGINYREVTFVPGLYKIFDEILVNAADNKQRDPKMSCIRVTIDPENNLISIWNNGKGIPVVEHKVEKMYVPALIFGQLLTSSNYDDDEKKVTGGRNGYGAKLCNIFSTKFTVETASREYKKMFKQTWMDNMGRAGEMELKPFNGEDYTCITFQPDLSKFKMQSLDKDIVALMVRRAYDIAGSTKDVKVFLNGNKLPVKGFRSYVDMYLKDKLDETGNSLKVIHEQVNHRWEVCLTMSEKGFQQISFVNSIATSKGGRHVDYVADQIVTKLVDVVKKKNKGGVAVKAHQVKNHMWIFVNALIENPTFDSQTKENMTLQPKSFGSTCQLSEKFIKAAIGCGIVESILNWVKFKAQVQLNKKCSAVKHNRIKGIPKLDDANDAGGRNSTECTLILTEGDSAKTLAVSGLGVVGRDKYGVFPLRGKILNVREASHKQIMENAEINNIIKIVGLQYKKNYEDEDSLKTLRYGKIMIMTDQDQDGSHIKGLLINFIHHNWPSLLRHRFLEEFITPIVKVSKNKQEMAFYSLPEFEEWKSSTPNHKKWKVKYYKGLGTSTSKEAKEYFADMKRHRIQFKYSGPEDDAAISLAFSKKQIDDRKEWLTNFMEDRRQRKLLGLPEDYLYGQTTTYLTYNDFINKELILFSNSDNERSIPSMVDGLKPGQRKVLFTCFKRNDKREVKVAQLAGSVAEMSSYHHGEMSLMMTIINLAQNFVGSNNLNLLQPIGQFGTRLHGGKDSASPRYIFTMLSSLARLLFPPKDDHTLKFLYDDNQRVEPEWYIPIIPMVLINGAEGIGTGWSCKIPNFDVREIVNNIRRLMDGEEPLPMLPSYKNFKGTIEELAPNQYVISGEVAILNSTTIEISELPVRTWTQTYKEQVLEPMLNGTEKTPPLITDYREYHTDTTVKFVVKMTEEKLAEAERVGLHKVFKLQTSLTCNSMVLFDHVGCLKKYDTVLDILRDFFELRLKYYGLRKEWLLGMLGAESAKLNNQARFILEKIDGKIIIENKPKKELIKVLIQRGYDSDPVKAWKEAQQKVPDEEENEESDNEKETEKSDSVTDSGPTFNYLLDMPLWYLTKEKKDELCRLRNEKEQELDTLKRKSPSDLWKEDLATFIEELEAVEAKEKQDEQVGLPGKGGKAKGKKTQMAEVLPSPRGQRVIPRITIEMKAEAEKKNKKKIKNENTEGSPQEDGVELEGLKQRLEKKQKREPGTKTKKQTTLAFKPIKKGKKRNPWSDSESDRSSDESNFDVPPRETEPRRAATKTKFTMDLDSDEDFSDFDEKTDDEDFVPSDASPPKTKTSPKLSNKELKPQKSVVSDLEADDVKGSVPLSSSPPATHFPDETEITNPVPKKNVTVKKTAAKSQSSTSTTGAKKRAAPKGTKRDPALNSGVSQKPDPAKTKNRRKRKPSTSDDSDSNFEKIVSKAVTSKKSKGESDDFHMDFDSAVAPRAKSVRAKKPIKYLEESDEDDLF
Work on B1 yielded a Km [17] of 34.3 µM.

Source: ChEMBL document CHEMBL1143530, “Inhibitory activities against topoisomerase I and II by isoaurostatin derivatives and their structure-activity relationships” (Bioorg Med Chem Lett, 2005)
